# Results filed as inconclusive are left out. Calls of active or inactive are those of the source.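 How the source made its calls: active means compounds lowering viability signal with fitted half-maximal potency within ten times the top dose, in every repeat run; inconclusive means repeat runs disagree, or weak flat or poorly fitted curves; inactive means every run inactive, including flat or rising signals.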
# Legend:
# [1] = test system: HMLE_shECad breast CSC viability, CellTiter-Glo, 72 h; experiment: breast CSC-like cell growth inhibition – CellTiter-Glo luminescence, powder samples, set 4, dose response (AID 504449)
# Procedure, shortened: (§1)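 Timing: ≥4 h cell settling at 37 °C, ~70-74 h compound exposure. System: HMLE_shECad cells, E-cadherin knockdown, EMT-induced breast cancer stem cell model. Detection: CellTiter-Glo luminescence, reagent diluted 1:3 in PBS, 12 min.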
# [2] = as above; details: HMLE_shECad breast CSC viability, CellTiter-Glo, 72 h; at 30 µM (top of the series)
# Procedure, shortened: as §1
Structure (SMILES),AC50 [1] [µM],"activity change, negative = inhibition [2]"
Cc1csc(NC(=O)c2ccc(COc3cccc(OC(F)(F)F)c3)o2)n1,0.439,
CC[C@@H](C(=O)O)C1CC[C@H](C)C([C@@H](C)[C@H](O)[C@H](C)C(=O)[C@H](CC)C2O[C@]3(C=C[C@@H](O)[C@]4(CC[C@@](C)(C5CC[C@](O)(CC)[C@H](C)O5)O4)O3)[C@H](C)C[C@@H]2C)O1 (stereo not given in full),0.01,
COc1cccc(/C=C/C(=O)NC2=NCCS2)c1,,-21% (inactive)
COc1cccc(OCc2ccc(C(=O)Nc3nc(C)cs3)o2)c1,0.081,
Cc1csc(NC(=O)c2ccc(COc3ccc(OC(F)(F)F)cc3)o2)n1,3.16,
Cc1csc(NC(=O)c2ccc(COc3ccc(F)cc3)o2)n1,5.65,
O=C(N/N=C/c1ccc[nH]1)C1COc2cc3ccccc3cc2O1 (stereo not given),4.2,
Cc1cccc(OCC(=O)N/N=C/c2ccc[nH]2)c1C,24.6,
Cc1ccc(/C=C/C(=O)NC2=NCCS2)cc1,16,
Cc1ccc(C)c(OCC(=O)N/N=C/c2ccc[nH]2)c1,9.05,
Cc1csc(NC(=O)c2ccc(COc3ccc(C#N)cc3)o2)n1,11.5,
O=C(/C=C/c1cccc(Cl)c1)NC1=NCCS1,15,
Cc1csc(NC(=O)c2ccc(COc3cccc(F)c3)o2)n1,10.1,
CC(C)c1ccc(/C=C/C(=O)NCc2ccccc2)cc1,,-6.44% (inactive)
O=C(NC1=NCCS1)/C(F)=C/c1ccccc1,,10.8% (inactive)
Cc1csc(NC(=O)c2ccc(COc3ccccc3F)o2)n1,0.019,
Cc1csc(NC(=O)c2ccc(COc3cccc(C(F)(F)F)c3)o2)n1,1.57,
O=C(N/N=C/c1ccn[nH]1)c1cc2ccccc2o1,,26.2% (inactive)
Cc1csc(NC(=O)c2ccc(COc3ccc(C(F)(F)F)cc3)o2)n1,2.01,
O=C(Nc1nc2cccc(Cl)c2s1)c1ccc(COc2ccccc2)o1,4.49,
Cc1csc(NC(=O)c2ccc(CO)o2)n1,,-1.83% (inactive)
Cc1csc(NC(=O)c2ccc(COc3ccccc3C#N)o2)n1,0.917,
CC(C)c1ccc(/C=C/C(=O)Nc2nccn2C)cc1,4.65,
O=C(c1ccc(COc2ccccc2)o1)N1CCOCC1,,2% (inactive)
O=C(Nc1nccs1)c1ccc(COc2ccccc2)o1,,6.69% (inactive)
COc1ccccc1OCc1ccc(C(=O)Nc2nc(C)cs2)o1,1.63,
O=C(COc1ccc2ccccc2c1Br)N/N=C/c1ccc[nH]1,1.11,
C/C(=C\c1ccccc1)C(=O)NC1=NCCS1,,8.28% (inactive)

Structure (SMILES),AC50 [1] [µM],"activity change, negative = inhibition [2]"
CC(C)c1ccc(/C=C/C(=O)Nc2ccccn2)cc1,25.5,
Cn1ccnc1NC(=O)c1ccc(COc2ccccc2)o1,,-15.5% (inactive)
O=S(=O)(/C=C/c1ccccc1)NC1=NCCS1,,14.4% (inactive)
COc1ccccc1OCC(=O)N/N=C/c1ccc[nH]1,,9.18% (inactive)
C(=C\c1ccccc1)/CNC1=NCCS1,,10.6% (inactive)
Cc1csc(NC(=O)c2ccc(COc3ccccc3Cl)o2)n1,0.045,
O=C(COc1ccc(Cl)cc1Br)N/N=C/c1ccc[nH]1,3.16,
Cc1csc(NC(=O)c2ccc(COc3cccc(Cl)c3)o2)n1,0.572,
O=C(COc1ccc(Cl)cc1Cl)N/N=C/c1ccn[nH]1,,1.84% (inactive)
Cc1ccc2cc(C(=O)NC3=NCCS3)n(C)c2c1,,-17.3% (inactive)
Cc1csc(NC(=O)c2ccc(COc3ccc(Cl)cc3)o2)n1,2.82,
CC(C)c1ccc(/C=C/C(=O)N(C)Cc2ccccc2)cc1,19.2,
O=C(/C=C/c1ccc(C(F)(F)F)cc1)NC1=NCCS1,,-1.72% (inactive)
CC(C)c1ccc(/C=C/C(=O)Nc2nccs2)cc1,3.54,
CC(C)c1ccc(/C=C/C(=O)Nc2nncs2)cc1,13.6,
CC(C)c1ccc(/C=C/C(=O)N2CCOCC2)cc1,,17.8% (inactive)
O=C(COc1ccc(Br)cc1)N/N=C/c1ccc[nH]1,15.3,
CC(C)(C)c1ccc(C2CC2C(=O)N/N=C/c2ccc[nH]2)cc1 (stereo not given),0.787,
Cc1cc(C)c(/C=N/NC(=O)COc2c(Cl)cc(Cl)cc2Cl)[nH]1,,-14.5% (inactive)
COc1ccc(OCc2ccc(C(=O)Nc3nc(C)cs3)o2)cc1,29.4,
O=C(Nc1ccccn1)c1ccc(COc2ccccc2)o1,,-28.5% (inactive)
Cc1csc(NC(=O)c2ccc(COc3cccc(C#N)c3)o2)n1,2.07,
O=C(N/N=C/c1ccc[nH]1)C1CC1c1ccccc1 (stereo not given),12.9,
O=C(COc1c(Cl)cc(Cl)cc1Cl)N/N=C/c1ccn[nH]1,,6.67% (inactive)
Cc1csc(NC(=O)c2ccc(COc3ccccc3OC(F)(F)F)o2)n1,0.24,
O=C(CSc1cc(Cl)ccc1Cl)N/N=C/c1ccc[nH]1,2.27,
Cc1csc(NC(=O)c2ccc(COc3ccccc3C(F)(F)F)o2)n1,0.065,
